Measurements from paper PMC5684856 (Pharmacology Research & Perspectives, 2017).
Entries after “also recorded” stand apart in the source; their conditions may differ.

Experiments:
rat primary islets = assay: Glucose-dependent insulin secretion in rat islets; assay type: cell-based, Sprague-Dawley rats; conditions: 1 h
Sprague-Dawley rats [1] = assay: Effects on fasting glucose levels in Sprague-Dawley rats; assay type: in vivo, rat; conditions: fasted Sprague-Dawley rats
rat GPR40/FFAR1 = rat GPR40/FFAR1 (Rattus norvegicus, UniProt Q8K3T4); assay: Intracellular calcium assay; assay type: cell-based
In short: (§1)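 CHO-DXB11 cells stably expressing human, mouse or rat GPR40/FFAR1 were grown in Ham's F-12 with 10% heat-inactivated FBS and penicillin/streptomycin in 96-well plates. Test compounds were dissolved in DMSO. Ca2+ increases were measured in duplicate (FLIPR kit, fluorescence imaging reader) and expressed as % of fasiglifam Emax. EC50 was obtained by sigmoidal curve fit; means ± SD of 6 assays.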

human GPR40/FFAR1 = human GPR40/FFAR1 (Homo sapiens, UniProt O14842); assay: Intracellular calcium assay; assay type: cell-based
In short: as §1

[2] = Pharmacokinetic study in rats; assay type: in vivo, male Sprague-Dawley rats; conditions: rat
In short: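 Male Sprague-Dawley rats, 7 weeks old, received 3 mg kg−1 intravenously in N,N-dimethylacetamide/PEG400/water (4/4/2). After overnight fasting, others received 0.3, 1, 3 or 10 mg kg−1 orally as a suspension in 1% Tween 80 with 0.5% carboxymethyl cellulose. Plasma levels were analysed by noncompartmental analysis, with bioavailability from AUC. n = 3 per group; mean (SD).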

mouse GPR40/FFAR1 = mouse GPR40/FFAR1 (Mus musculus, UniProt Q76JU9); assay: Intracellular calcium assay; assay type: cell-based
In short: as §1

Goto-Kakizaki (GK) rats [3] = assay: Oral glucose tolerance test in Goto-Kakizaki rats; assay type: in vivo, rat
In short: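 Male GK rats, 9–10 weeks old, were fasted overnight and grouped (n = 9–10) by fasting glucose and body weight. Vehicle or test compound was given orally, followed by oral glucose 1 g kg−1 60 min later. Blood was taken pre-dose, at −5 min, and at 5–180 min after glucose. Plasma glucose AUC covered −5 to 180 min and insulin AUC −5 to 60 min. Dunnett's test; means + SEM.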

GPR40/FFAR1 = GPR40/FFAR1 (Mus musculus, UniProt Q76JU9); assay type: cell-based
In short: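 CHO-DXB11 cells stably expressing mouse GPR40/FFAR1 were assayed for intracellular Ca2+ increases (FLIPR calcium dye, fluorescence imaging plate reader) in the presence of 10% FBS and 0.5% BSA. Triplicate determinations; means + SD.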

human GPR120/FFAR4 = biological target: T1, human GPR120/FFAR4 (Homo sapiens, UniProt Q5NUL3); assay: Intracellular calcium assay; assay type: cell-based
T1 sequence (Q5NUL3 1-361): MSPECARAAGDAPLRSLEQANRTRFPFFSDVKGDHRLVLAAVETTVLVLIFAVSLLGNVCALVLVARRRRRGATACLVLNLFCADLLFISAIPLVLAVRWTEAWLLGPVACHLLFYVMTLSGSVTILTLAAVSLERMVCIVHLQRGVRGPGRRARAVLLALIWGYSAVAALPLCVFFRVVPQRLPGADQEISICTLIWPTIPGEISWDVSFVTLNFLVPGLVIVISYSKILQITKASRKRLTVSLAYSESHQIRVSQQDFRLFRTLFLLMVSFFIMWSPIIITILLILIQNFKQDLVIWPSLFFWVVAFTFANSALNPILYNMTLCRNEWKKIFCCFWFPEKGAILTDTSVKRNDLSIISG
In short: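 CHO-DXB11 cells were stably transfected with human GPR120/FFAR4 and grown in Ham's F-12 with 10% heat-inactivated FBS. Intracellular Ca2+ changes were measured in duplicate with a FLIPR calcium kit on a fluorescence imaging plate reader. Alpha-linolenic acid served as the control agonist.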

Sprague-Dawley rats [4] = assay: Oral glucose tolerance test in Sprague-Dawley rats; assay type: in vivo, rat
In short: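 Male Sprague-Dawley rats, 7–8 weeks old, were fasted overnight and grouped by body weight (n = 10). Vehicle or test compound was given orally 60 min before oral glucose 1 g kg−1. Blood was sampled pre-dose, at −5 min, and at 5, 15, 30, 60 and 120 min. Plasma glucose was measured enzymatically and insulin by ultrasensitive rat insulin ELISA. AUCs covered −5 to 120 min (glucose) and −5 to 60 min (insulin). Dunnett's test; means + SEM.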

[5] = system: mouse insulinoma MIN6 cells; assay: Caspase 3/7 activity in MIN6 cells; assay type: cell-based; conditions: 72-h exposure
In short: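 MIN6 mouse insulinoma cells were grown in DMEM with 10% heat-inactivated FBS, penicillin/streptomycin and 0.0005% 2-mercaptoethanol. Cells were exposed to test compound or palmitic acid for 72 h in 10% FBS plus 0.5% BSA. Caspase-3/7 activity was read with a homogeneous fluorogenic caspase-3/7 kit. Triplicate determinations; means + SD.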

PPAR gamma = biological target: T2, PPAR gamma (Homo sapiens, UniProt P37231); assay: Nuclear receptor reporter activation assay; assay type: cell-based
T2 sequence (P37231 1-505): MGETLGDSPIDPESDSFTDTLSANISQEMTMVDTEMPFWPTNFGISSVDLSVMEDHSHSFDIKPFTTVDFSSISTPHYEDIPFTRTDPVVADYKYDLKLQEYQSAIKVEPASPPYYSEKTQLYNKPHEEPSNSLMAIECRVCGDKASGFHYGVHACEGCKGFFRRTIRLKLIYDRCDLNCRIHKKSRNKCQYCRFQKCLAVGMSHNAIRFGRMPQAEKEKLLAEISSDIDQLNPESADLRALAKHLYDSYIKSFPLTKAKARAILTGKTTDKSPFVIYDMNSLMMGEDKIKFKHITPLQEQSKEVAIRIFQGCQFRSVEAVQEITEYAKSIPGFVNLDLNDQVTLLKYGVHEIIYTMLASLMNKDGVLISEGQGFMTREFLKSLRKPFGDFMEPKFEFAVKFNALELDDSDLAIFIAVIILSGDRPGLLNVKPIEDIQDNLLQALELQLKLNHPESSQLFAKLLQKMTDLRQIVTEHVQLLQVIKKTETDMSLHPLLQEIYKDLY

Goto-Kakizaki (GK) rats [6] = assay: Chronic 5-week treatment in Goto-Kakizaki rats; assay type: in vivo, rat
human GPR119 = biological target: T3, human GPR119 (Homo sapiens, UniProt Q8TDV5); assay: cAMP reporter assay in CHO-K1 cells expressing human GPR119; assay type: cell-based
T3 sequence (Q8TDV5 1-335): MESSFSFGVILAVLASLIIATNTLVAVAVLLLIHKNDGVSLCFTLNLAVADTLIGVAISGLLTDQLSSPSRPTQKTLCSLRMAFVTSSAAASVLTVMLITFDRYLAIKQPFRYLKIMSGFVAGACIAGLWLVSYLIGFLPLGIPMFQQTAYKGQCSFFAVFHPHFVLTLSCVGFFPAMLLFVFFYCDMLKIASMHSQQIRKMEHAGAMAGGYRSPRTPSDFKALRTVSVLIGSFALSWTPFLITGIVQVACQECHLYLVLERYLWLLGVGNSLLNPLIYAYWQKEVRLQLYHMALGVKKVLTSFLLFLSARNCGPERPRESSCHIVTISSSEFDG
In short: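 CHO-K1 cells stably expressing human GPR119 were co-transfected with a Cre-luciferase reporter and a renilla luciferase control. Cells were incubated with test compound for 4 h, then lysed. Firefly and renilla luciferase activities were measured in duplicate by dual-luciferase chemiluminescence. AR231453 served as the control agonist.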

[7] = ref Tsujihata et al. 2011; Ito et al. 2013; cited from earlier work
[8] = system: healthy volunteers and T2DM patients; conditions: cited from earlier work
[9] = male, Sprague-Dawley, plasma, iv, 3 mg/kg
[10] = male, Sprague-Dawley, plasma, po, 0.3 mg/kg
[11] = male, Sprague-Dawley, plasma, po, 1 mg/kg
[12] = male, Sprague-Dawley, plasma, po, 3 mg/kg
[13] = male, Sprague-Dawley, plasma, po, 10 mg/kg
[14] = 1 mg·kg^−1 p.o., 15 min after glucose challenge
[15] = p.o. 60 min before glucose 1 g kg^−1, vs vehicle

GPR40/FFAR1, sequence (Q76JU9 whole entry): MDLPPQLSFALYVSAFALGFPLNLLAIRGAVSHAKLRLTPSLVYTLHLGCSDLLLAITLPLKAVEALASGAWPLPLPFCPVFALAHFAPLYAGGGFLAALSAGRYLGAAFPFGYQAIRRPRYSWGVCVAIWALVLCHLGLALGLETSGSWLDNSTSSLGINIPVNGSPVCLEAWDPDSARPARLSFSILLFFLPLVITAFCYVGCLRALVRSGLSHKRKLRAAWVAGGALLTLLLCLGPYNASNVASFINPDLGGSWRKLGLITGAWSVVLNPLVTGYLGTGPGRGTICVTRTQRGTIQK
rat GPR40/FFAR1, sequence (Q8K3T4 whole entry): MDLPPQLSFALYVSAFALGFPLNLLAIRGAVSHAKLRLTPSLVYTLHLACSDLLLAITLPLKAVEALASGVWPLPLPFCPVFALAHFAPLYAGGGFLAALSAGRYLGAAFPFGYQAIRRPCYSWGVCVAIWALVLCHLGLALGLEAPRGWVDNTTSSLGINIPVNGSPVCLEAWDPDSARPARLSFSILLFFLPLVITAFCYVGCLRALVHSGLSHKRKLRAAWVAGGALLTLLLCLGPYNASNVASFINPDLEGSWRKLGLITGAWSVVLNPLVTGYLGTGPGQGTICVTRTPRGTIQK
mouse GPR40/FFAR1, sequence (Q76JU9 whole entry): as the sequence (Q76JU9 whole entry) above
human GPR40/FFAR1, sequence (O14842 whole entry): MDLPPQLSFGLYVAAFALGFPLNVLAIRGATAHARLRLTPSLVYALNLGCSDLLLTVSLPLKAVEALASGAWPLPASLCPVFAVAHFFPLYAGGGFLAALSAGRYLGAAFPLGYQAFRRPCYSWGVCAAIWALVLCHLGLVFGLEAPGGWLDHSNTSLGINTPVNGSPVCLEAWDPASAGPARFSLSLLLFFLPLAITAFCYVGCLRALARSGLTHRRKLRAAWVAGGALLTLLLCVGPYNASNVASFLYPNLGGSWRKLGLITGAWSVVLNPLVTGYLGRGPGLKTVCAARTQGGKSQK

SMILES: [Cl-].[K+] [KCl, reference compound]
- insulin secretion in low glucose (rat primary islets; KCl positive control, 2 mmol·L^−1 glucose): significantly potentiated insulin secretion
- insulin secretion in high glucose (rat primary islets; KCl positive control, 16 mmol·L^−1 glucose): significantly potentiated insulin secretion

SMILES: Cc1cc(OCCCS(C)(=O)=O)cc(C)c1-c1cccc(COc2ccc(-c3cc(O)n[s+]3[O-])cc2)c1 [MR1704, (R)‐5‐[4‐[3‐[2,6‐Dimethyl‐4‐[3‐(methylsulphonyl)propoxy]‐phenyl]benzyloxy]phenyl]‐isothiazol‐3‐ol 1‐oxide]
- fasting plasma glucose levels (Sprague-Dawley rats [1]; even at 300 mg·kg^−1 p.o., 1 to 12 h after dosing): did not reduce the fasting plasma glucose levels
- EC50 (rat GPR40/FFAR1): 0.027 ± 0.003 µM
- EC50 (human GPR40/FFAR1): 0.035 ± 0.006 µM
- AUC(0-inf) [2, 9]: 8960 ng·h/mL
- Vd [2, 9]: 0.584 L/kg
- clearance [2, 9]: 5.62 mL/min/kg
- half-life [2, 9]: 1.92 h
- AUC(0-inf) [2, 10]: 511 ng·h/mL
- Cmax [2, 10]: 102 ng/mL
- Tmax [2, 10]: 0.83 h
- bioavailability [2, 10]: 57%
- half-life [2, 10]: 2.48 h
- AUC(0-inf) [2, 11]: 1450 ng·h/mL
- Cmax [2, 11]: 264 ng/mL
- Tmax [2, 11]: 2.67 h
- bioavailability [2, 11]: 49%
- half-life [2, 11]: 2.1 h
- AUC(0-inf) [2, 12]: 4710 ng·h/mL
- Cmax [2, 12]: 755 ng/mL
- Tmax [2, 12]: 4 h
- bioavailability [2, 12]: 53%
- half-life [2, 12]: 2.13 h
- AUC(0-inf) [2, 13]: 8430 ng·h/mL
- Cmax [2, 13]: 1130 ng/mL
- Tmax [2, 13]: 5.33 h
- bioavailability [2, 13]: 28%
- half-life [2, 13]: 2.08 h
- time at which plasma concentrations reached maximum values ([2]; p.o., all tested doses (0.3-10 mg·kg^−1)): 0.83 to 5.33 h
- insulin secretion in low glucose (rat primary islets; MR1704 3 μmol·L^−1, 2 mmol·L^−1 glucose): but not low glucose conditions
- insulin secretion in high glucose (rat primary islets; MR1704 3 μmol·L^−1, 16 mmol·L^−1 glucose): markedly potentiated insulin secretion in high glucose
- EC50 (mouse GPR40/FFAR1): 0.025 ± 0.004 µM
- AUC of glucose levels during OGTT (Goto-Kakizaki (GK) rats [3]; 1 mg·kg^−1 p.o.): significant reduction in the AUC of glucose levels
- plasma insulin secretion during OGTT (Goto-Kakizaki (GK) rats [3]; [14]): significantly enhanced plasma insulin secretion
- plasma glucose excursion during OGTT (Goto-Kakizaki (GK) rats [3]; [15]): reduced plasma glucose excursion
- EC50 (GPR40/FFAR1): 0.21 µM
- hGPR120 activation (at 3 nmol·L^−1) (human GPR120/FFAR4; at 3 nmol·L^−1 as printed): 4%
- agonistic activity in GPR120/FFAR4-expressing cells (human GPR120/FFAR4; at 3 μmol·L^−1): did not show any agonistic activities
- AUC of glucose levels during OGTT (Sprague-Dawley rats [4]; 1 mg·kg^−1 p.o.): significant reduction in the AUC of glucose levels
- plasma insulin secretion during OGTT (Sprague-Dawley rats [4]; [14]): significantly enhanced
- plasma glucose excursion during OGTT (Sprague-Dawley rats [4]; [15]): reduced plasma glucose excursion
- caspase 3/7 activity ([5]; even at 10 μmol·L^−1 with 0.5% BSA): did not induce caspase 3/7 activity
- PPAR gamma activation (at 3 nmol·L^−1) (PPAR gamma; at 3 nmol·L^−1 as printed): 1%
- agonistic activity in PPAR gamma-expressing cells (PPAR gamma; at 3 μmol·L^−1): did not show any agonistic activities
- glycated hemoglobin (HbA1c) levels, effect in words (Goto-Kakizaki (GK) rats [6]; 3 mg·kg^−1 p.o. once daily, after 5 weeks): significantly reduced glycated hemoglobin (HbA1c) levels
- pancreatic insulin content (Goto-Kakizaki (GK) rats [6]; after 5-week treatment, vs vehicle): without reducing pancreatic insulin content; also recorded: No significant difference was observed
- nonfasting glucose levels (Goto-Kakizaki (GK) rats [6]; at least 1 mg·kg^−1 p.o. once daily, 5 weeks): reduced nonfasting glucose levels
- body weight gain (Goto-Kakizaki (GK) rats [6]; once daily p.o., 5 weeks, vs vehicle-treated group): comparable body weight gain
- hGPR119 activation (at 3 nmol·L^−1) (human GPR119; at 3 nmol·L^−1 as printed): 1%
- agonistic activity in GPR119-expressing cells (human GPR119; at 3 μmol·L^−1): did not show any agonistic activities

SMILES: Cc1cc(OCCCS(C)(=O)=O)cc(C)c1-c1cccc(COc2ccc3c(c2)OC[C@H]3CC(=O)O)c1 [fasiglifam]
- pancreatic toxicity [7]: does not cause pancreatic toxicity
- glucose-lowering effect ([8]; T2DM patients, ref Burant et al. 2012, Kaku et al. 2013): glucose‐lowering effect
- hepatotoxicity (liver enzyme levels) ([8]; clinical, ref Kaku et al. 2015): increased liver enzyme levels
- clinical parameters of glucose homeostasis ([8]; healthy human adults, ref Leifke et al. 2012): did not affect clinical parameters of glucose homeostasis
- safety and tolerability ([8]; healthy volunteers, ref Naik et al. 2012): safe and well tolerated

SMILES: COc1ccc(Cl)cc1C(=O)NCCc1ccc(S(=O)(=O)NC(=O)NC2CCCCC2)cc1 [glibenclamide, reference compound]
- fasting plasma glucose levels (Sprague-Dawley rats [1]; glibenclamide 10 mg·kg^−1 p.o.): significantly reduced the fasting plasma glucose levels

SMILES: CCCCCCCCCCCCCCCC(=O)O [palmitic acid, reference compound]
- EC50 (GPR40/FFAR1): 29 µM
- caspase 3/7 activity ([5]; 300 μmol·L^−1 with 0.5% BSA): induced caspase 3/7 activity
